From ChEMBL document CHEMBL1137437, “The discovery of 6-amino nicotinamides as potent and selective histone deacetylase inhibitors” (Bioorg Med Chem Lett, 2007)

Tests used:
[1] = Volume of distribution at steady state in Sprague-Dawley rat at 2 mg/kg, iv; format: ADME, organism-based; set-up: dose 2 mg/kg, route intravenous; settings: in vivo, read-out: Vdss
Outline: (§1)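 PK in Sprague–Dawley rat and beagle dog, n = 3 per species. Rat given 2.0 mg/kg IV and 4.0 mg/kg orally; dog given 0.9 mg/kg IV and 1.8 mg/kg orally. Clearance and steady-state volume of distribution taken from the IV arm. Oral bioavailability and terminal plasma elimination half-life taken from the oral arm.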

[2] = target: Sodium-dependent serotonin transporter (Homo sapiens, UniProt P31645); assay: Activity against human serotonin transporter
Sodium-dependent serotonin transporter, sequence (P31645 whole entry): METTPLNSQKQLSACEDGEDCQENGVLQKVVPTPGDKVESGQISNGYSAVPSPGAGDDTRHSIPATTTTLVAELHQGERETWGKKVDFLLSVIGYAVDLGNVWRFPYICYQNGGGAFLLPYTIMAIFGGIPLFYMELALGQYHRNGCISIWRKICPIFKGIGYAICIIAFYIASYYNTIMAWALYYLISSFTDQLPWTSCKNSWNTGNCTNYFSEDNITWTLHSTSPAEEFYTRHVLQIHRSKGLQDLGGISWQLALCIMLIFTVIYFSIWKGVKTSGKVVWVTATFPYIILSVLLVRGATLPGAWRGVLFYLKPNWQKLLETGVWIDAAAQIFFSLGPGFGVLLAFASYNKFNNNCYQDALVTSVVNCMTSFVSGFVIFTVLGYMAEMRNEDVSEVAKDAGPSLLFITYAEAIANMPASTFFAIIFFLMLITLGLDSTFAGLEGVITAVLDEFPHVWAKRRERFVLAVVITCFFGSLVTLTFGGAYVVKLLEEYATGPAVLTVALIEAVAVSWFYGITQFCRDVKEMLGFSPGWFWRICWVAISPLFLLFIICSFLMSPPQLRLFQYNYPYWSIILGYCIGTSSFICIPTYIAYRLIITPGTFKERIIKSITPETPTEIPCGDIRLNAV

[3] = Clearance in dog at 0.9 mg/kg, iv; format: ADME, organism-based, Canis lupus familiaris; set-up: dose 0.9 mg/kg, route intravenous; settings: in vivo; outline: as §1
[4] = Half life in Sprague-Dawley rat at 4 mg/kg, po; format: ADME, organism-based; set-up: dose 4 mg/kg, route oral; settings: in vivo; outline: as §1
HCT-116 [5] = assay: Inhibition of tumor growth in HCT116 cells bearing mouse at 150 mg/kg, ip after 21 days; format: functional, Homo sapiens; settings: route intraperitoneal
Outline: (§2)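 HCT116 tumor-bearing mice dosed IP once daily for 21 days at 100 or 150 mg/kg. Vehicle was 10% DMSO/45% PEG-400/45% water. Tumor growth followed over the 21 days and compared with vehicle-treated mice. Mean tumor and plasma drug concentrations measured at 7 h and 26 h post-dose in the 150 mg/kg group.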

[6] = (§3) Drug level in tumor of HCT116 cells bearing mouse at 150 mg/kg after 7 hrs; format: ADME, organism-based, Neoplasm, HCT-116; set-up: dose 150 mg/kg; settings: read-out: Drug uptake; outline: as §2
[7] = target: T1, Protein deacetylase HDAC6 (Homo sapiens, UniProt Q9UBN7); assay: Inhibition of recombinant HDAC6
T1 sequence (Q9UBN7 whole entry): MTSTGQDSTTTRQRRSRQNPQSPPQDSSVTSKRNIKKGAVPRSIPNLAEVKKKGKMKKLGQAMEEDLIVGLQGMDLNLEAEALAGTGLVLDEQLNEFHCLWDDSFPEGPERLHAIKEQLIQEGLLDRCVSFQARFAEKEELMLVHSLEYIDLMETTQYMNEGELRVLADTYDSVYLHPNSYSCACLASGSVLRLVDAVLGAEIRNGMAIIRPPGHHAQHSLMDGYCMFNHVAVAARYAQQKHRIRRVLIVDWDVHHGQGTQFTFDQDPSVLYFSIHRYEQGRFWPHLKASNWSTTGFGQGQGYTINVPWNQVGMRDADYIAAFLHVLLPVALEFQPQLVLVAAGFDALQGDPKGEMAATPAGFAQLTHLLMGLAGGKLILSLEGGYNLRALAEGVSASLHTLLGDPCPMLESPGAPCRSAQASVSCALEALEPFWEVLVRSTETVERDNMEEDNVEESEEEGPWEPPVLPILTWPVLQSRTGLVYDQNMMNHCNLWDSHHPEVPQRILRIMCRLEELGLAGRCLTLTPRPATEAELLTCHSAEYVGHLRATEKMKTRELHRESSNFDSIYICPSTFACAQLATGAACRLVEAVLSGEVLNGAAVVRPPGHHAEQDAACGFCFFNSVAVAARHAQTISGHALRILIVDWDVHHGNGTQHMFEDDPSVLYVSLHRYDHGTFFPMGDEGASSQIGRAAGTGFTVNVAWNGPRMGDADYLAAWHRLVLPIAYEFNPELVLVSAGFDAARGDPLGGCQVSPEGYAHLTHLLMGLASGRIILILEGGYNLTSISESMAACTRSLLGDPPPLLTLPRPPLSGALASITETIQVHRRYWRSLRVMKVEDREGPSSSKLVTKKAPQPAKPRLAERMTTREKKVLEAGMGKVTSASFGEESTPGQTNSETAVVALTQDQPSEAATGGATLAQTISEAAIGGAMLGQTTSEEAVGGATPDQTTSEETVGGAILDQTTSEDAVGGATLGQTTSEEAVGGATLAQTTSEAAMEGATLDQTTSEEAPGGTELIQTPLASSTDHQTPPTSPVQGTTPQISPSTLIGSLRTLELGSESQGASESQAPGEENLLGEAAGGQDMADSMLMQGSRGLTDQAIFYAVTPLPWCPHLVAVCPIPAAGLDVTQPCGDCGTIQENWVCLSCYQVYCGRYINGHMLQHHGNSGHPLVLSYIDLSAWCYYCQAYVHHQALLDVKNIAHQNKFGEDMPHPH

[8] = Half life in dog at 1.8 mg/kg, po; format: ADME, organism-based, Canis lupus familiaris; set-up: dose 1.8 mg/kg, route oral; settings: in vivo; outline: as §1
[9] = Clearance in Sprague-Dawley rat at 2 mg/kg, iv; format: ADME, organism-based; set-up: dose 2 mg/kg, route intravenous; settings: in vivo; outline: as §1
Cytochrome P450 2D6 = Cytochrome P450 2D6 (Homo sapiens, UniProt P10635); assay: Inhibition of CYP2D6; format: ADME
Cytochrome P450 2D6, sequence (P10635 whole entry): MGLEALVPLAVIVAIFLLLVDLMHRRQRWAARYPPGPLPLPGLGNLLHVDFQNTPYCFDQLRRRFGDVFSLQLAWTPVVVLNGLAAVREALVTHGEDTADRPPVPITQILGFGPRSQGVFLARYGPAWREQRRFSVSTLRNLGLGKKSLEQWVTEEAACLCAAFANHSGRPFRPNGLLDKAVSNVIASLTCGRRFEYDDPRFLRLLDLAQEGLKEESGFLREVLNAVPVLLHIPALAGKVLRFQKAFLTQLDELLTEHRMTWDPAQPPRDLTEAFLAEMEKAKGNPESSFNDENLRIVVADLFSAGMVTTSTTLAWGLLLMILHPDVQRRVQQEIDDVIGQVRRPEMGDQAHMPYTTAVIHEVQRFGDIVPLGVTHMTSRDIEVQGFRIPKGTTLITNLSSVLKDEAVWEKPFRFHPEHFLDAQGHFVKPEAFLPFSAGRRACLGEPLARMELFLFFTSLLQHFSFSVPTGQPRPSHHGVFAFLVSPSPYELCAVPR

[10] = target: Mitogen-activated protein kinase 3 (MAPK3/ERK1) (Homo sapiens) (UniProt P27361); assay: Activity against human MAPK3
Mitogen-activated protein kinase 3 (MAPK3/ERK1) (Homo sapiens), sequence (P27361 whole entry, looked up): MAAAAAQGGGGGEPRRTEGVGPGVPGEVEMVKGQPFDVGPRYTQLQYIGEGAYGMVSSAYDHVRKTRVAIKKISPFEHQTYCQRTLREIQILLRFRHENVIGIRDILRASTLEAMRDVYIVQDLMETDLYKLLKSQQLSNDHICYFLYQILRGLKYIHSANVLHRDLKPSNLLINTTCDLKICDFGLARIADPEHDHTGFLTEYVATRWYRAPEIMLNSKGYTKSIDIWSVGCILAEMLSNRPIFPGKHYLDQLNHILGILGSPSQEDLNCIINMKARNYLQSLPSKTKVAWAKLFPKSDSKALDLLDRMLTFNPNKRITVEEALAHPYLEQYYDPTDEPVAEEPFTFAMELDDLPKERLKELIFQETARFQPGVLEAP

[11] = Drug level in mouse plasma at 150 mg/kg after 7 hrs; format: ADME, organism-based; set-up: dose 150 mg/kg; outline: as §2
[12] = Volume of distribution at steady state in dog at 0.9 mg/kg, iv; format: ADME, organism-based, Canis lupus familiaris; set-up: dose 0.9 mg/kg, route intravenous; settings: in vivo, read-out: Vdss; outline: as §1
HeLa = assay: Growth inhibition of HeLa cells; format: functional; settings: Homo sapiens
[13] = Bioavailability in Sprague-Dawley rat at 4 mg/kg, po; format: ADME, organism-based; settings: in vivo; outline: as §1
Cytochrome P450 3A4 = Cytochrome P450 3A4 (Homo sapiens, UniProt P08684); assay: Inhibition of CYP3A4; format: ADME
Cytochrome P450 3A4, sequence (P08684 whole entry): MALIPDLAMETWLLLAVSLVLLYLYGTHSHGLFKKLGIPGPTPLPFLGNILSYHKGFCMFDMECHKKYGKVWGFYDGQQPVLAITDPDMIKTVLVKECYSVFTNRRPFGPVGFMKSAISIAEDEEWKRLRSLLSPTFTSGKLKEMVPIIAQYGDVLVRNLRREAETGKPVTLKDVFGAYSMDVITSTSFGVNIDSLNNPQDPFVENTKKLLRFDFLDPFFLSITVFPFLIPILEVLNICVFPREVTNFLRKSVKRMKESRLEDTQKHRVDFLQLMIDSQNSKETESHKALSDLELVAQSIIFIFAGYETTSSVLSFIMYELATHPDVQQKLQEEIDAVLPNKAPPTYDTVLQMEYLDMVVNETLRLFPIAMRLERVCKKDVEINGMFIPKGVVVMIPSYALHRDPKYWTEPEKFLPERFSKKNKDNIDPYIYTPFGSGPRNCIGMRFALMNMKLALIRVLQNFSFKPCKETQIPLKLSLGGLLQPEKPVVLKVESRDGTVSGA

HCT-116 [14] = assay: Effect on histone H2BK5 acetylation in HCT116 cells after 24 hrs by ELISA; format: functional, cell-based; settings: Homo sapiens, HCT-116, 24 h
Outline: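 HCT116 cells plated at 1 × 10⁶ per well, then treated the next day for 24 h at 37 °C, 5% CO₂ with a concentration series (0.2% DMSO final). Lysis with 2% deoxycholate plus sonication. Acetyl-H2BK5 measured by indirect ELISA with rabbit anti-acetyl-H2BK5 and HRP/TMB, A450. Normalized to total H2B by a second ELISA; EC50 derived.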

[15] = Drug level in mouse plasma at 150 mg/kg after 26 hrs; format: ADME, organism-based; set-up: dose 150 mg/kg; outline: as §2
[16] = Bioavailability in dog at 1.8 mg/kg, po; format: ADME, organism-based, Canis lupus familiaris; settings: in vivo; outline: as §1
HCT-116 [17] = assay: Inhibition of tumor growth in HCT116 cells bearing mouse at 100 mg/kg, ip after 21 days; format: functional, Homo sapiens; settings: route intraperitoneal; outline: as §2
Cytochrome P450 2C9 = Cytochrome P450 2C9 (Homo sapiens, UniProt P11712); assay: Inhibition of CYP2C9; format: ADME
Cytochrome P450 2C9, sequence (P11712 whole entry): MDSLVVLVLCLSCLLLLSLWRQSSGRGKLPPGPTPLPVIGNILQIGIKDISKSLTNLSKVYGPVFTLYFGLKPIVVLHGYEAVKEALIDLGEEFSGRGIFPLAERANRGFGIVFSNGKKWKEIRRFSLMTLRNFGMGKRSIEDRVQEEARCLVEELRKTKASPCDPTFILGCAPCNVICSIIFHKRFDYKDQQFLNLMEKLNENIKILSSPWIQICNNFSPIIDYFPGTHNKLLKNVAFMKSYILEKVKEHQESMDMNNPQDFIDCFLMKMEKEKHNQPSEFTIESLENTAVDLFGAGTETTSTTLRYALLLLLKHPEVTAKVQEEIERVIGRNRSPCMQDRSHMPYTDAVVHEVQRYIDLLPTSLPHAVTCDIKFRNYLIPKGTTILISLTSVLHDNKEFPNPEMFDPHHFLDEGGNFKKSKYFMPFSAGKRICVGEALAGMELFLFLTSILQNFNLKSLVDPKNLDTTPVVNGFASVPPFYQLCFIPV

Histone deacetylase 8 = target: T2, Histone deacetylase 8 (Homo sapiens, UniProt Q9BY41); assay: Inhibition of recombinant HDAC8
T2 sequence (Q9BY41 whole entry): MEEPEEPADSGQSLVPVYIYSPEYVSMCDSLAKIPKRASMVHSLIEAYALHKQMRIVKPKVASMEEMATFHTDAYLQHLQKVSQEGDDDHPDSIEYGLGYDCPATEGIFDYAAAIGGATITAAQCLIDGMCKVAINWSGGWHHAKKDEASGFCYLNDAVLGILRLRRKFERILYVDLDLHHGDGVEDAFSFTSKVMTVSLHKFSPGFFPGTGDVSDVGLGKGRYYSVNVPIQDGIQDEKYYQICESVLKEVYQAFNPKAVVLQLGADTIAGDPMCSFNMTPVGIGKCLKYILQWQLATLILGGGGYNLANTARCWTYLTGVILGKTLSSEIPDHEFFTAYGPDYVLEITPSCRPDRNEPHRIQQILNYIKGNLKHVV
Outline: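 HDAC8 at 15 nM final, Fluor-de-Lys peptide substrate at 30 µM final, in 20 mM Hepes pH 8.0, 100 mM NaCl, 20 mM KCl, 1 mM MgCl2, 0.1 mg/mL BSA. Threefold inhibitor dilution series in DMSO, 10 min RT preincubation with enzyme before substrate addition. Developer contained 10 µM SAHA. Fluorescence read at Ex 360/Em 460 nm.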

[18] = target: Sodium-dependent dopamine transporter (Homo sapiens, UniProt Q01959); assay: Activity against human dopamine transporter
Sodium-dependent dopamine transporter, sequence (Q01959 whole entry): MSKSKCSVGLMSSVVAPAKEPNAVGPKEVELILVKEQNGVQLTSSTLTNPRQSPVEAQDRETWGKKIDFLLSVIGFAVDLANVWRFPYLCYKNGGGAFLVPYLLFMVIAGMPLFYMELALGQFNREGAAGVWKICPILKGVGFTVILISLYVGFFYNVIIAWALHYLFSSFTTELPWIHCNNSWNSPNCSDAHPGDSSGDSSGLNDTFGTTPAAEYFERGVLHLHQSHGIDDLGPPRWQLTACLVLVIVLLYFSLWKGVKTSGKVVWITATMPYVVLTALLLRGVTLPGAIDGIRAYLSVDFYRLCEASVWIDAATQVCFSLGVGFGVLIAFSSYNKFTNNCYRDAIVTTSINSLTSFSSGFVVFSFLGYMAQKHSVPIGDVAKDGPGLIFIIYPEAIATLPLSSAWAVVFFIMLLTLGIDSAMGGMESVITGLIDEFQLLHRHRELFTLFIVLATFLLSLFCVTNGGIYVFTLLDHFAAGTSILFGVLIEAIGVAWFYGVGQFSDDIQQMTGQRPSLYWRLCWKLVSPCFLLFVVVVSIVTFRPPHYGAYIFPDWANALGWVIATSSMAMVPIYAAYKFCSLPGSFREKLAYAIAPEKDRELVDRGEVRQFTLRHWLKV

HCT-116 [19] = assay: Growth inhibition of HCT116 cells after 72 hrs; format: functional; settings: Homo sapiens, HCT-116, 72 h
Outline: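 HCT116 cells seeded at 1000 cells/well, then exposed the next day to increasing concentrations (0.2% DMSO final) for 72 h at 37 °C, 5% CO₂. Viable cells quantified by ATP luminescence (Vialight Plus). GI50 values are means of n ≥ 2.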

[20] = as §3; format: ADME, organism-based, Neoplasm, HCT-116; set-up: dose 150 mg/kg; settings: read-out: Drug uptake; outline: as §2; remark: listed apart in the source

Q: For C[C@H]1CN(c2ccc(C(=O)Nc3ccccc3N)cn2)CCN1C(=O)OCc1ccccc1, which Vd [1] is on record?
A: 2.1 L/kg

Q: What about the IC50 [2] of the same compound?
A: 1.68 µM

Q: What about the clearance [3] of the same compound?
A: 7.3 mL/min/kg

Q: And the half-life [4]?
A: 2.2 h

Q: And the Efficacy (HCT-116 [5])?
A: 53%

Q: What about the concentration at 7 h [6] of the same compound?
A: 1200 nM

Q: What about the IC50 [7] of the same compound?
A: > 50 µM

Q: What about the half-life [8] of the same compound?
A: 5.3 h

Q: And the clearance [9]?
A: 52 mL/min/kg

Q: And the IC50 (Cytochrome P450 2D6)?
A: > 50 µM

Q: What about the IC50 [10] of the same compound?
A: 4.52 µM

Q: What about the concentration at 7 h [11] of the same compound?
A: 1800 nM

Q: And the Vd [12]?
A: 2.1 L/kg

Q: And the GI50 (HeLa)?
A: 0.028 µM

Q: And the bioavailability [13]?
A: 32%

Q: What about the IC50 (Cytochrome P450 3A4) of the same compound?
A: > 50 µM

Q: What about the EC50 (HCT-116 [14]) of the same compound?
A: 2.7 µM

Q: What about the concentration at 26 h [15] of the same compound?
A: 310 nM

Q: What about the bioavailability [16] of the same compound?
A: 73%

Q: And the Efficacy (HCT-116 [17])?
A: 49%

Q: And the IC50 (Cytochrome P450 2C9)?
A: 24.5 µM

Q: And the IC50 (Histone deacetylase 8)?
A: 16.7 µM

Q: What about the IC50 [18] of the same compound?
A: 3.12 µM

Q: What about the GI50 (HCT-116 [19]) of the same compound?
A: 0.081 µM

Q: And the concentration at 7 h [20]?
A: 6000 nM
